Test results taken from ChEMBL document CHEMBL3992493, “New approach of delivering cytotoxic drugs towards CAIX expressing cells: A concept of dual-target drugs” (Eur J Med Chem, 2017).
Active and inactive are the calls of the source. The rule behind the calls is not given here.

Tests used:
MDCK [1] = assay: Cytotoxicity against MDCK cells expressing carbonic anhydrase 9 assessed as reduction in cell viability after 72 hrs under normoxic condition by Alamar blue assay; type: functional, cell-based; conditions: Canis lupus familiaris
MDCK [2] = assay: Cytotoxicity against carbonic anhydrase 9 knockdown MDCK cells assessed as reduction in cell viability after 72 hrs under normoxic condition by Alamar blue assay; type: cell-based; conditions: Canis lupus familiaris
Carbonic anhydrase 9 = Carbonic anhydrase 9 (Homo sapiens, UniProt Q16790); assay: Binding affinity to recombinant human carbonic anhydrase 9 after 15 mins by stopped-flow CO2 hydration assay
MDCK [3] = assay: Cytotoxicity against carbonic anhydrase 9 knockdown MDCK cells assessed as reduction in cell viability after 72 hrs under hypoxic condition by Alamar blue assay; type: cell-based; conditions: Canis lupus familiaris
MDCK [4] = assay: Cytotoxicity against MDCK cells expressing carbonic anhydrase 9 assessed as reduction in cell viability after 72 hrs under hypoxic condition by Alamar blue assay; type: functional, cell-based; conditions: Canis lupus familiaris
MDCK [5] = assay: Cytotoxicity against MDCK cells expressing carbonic anhydrase 9 assessed as reduction in cell viability after 2 hrs under hypoxic condition by Alamar blue assay; type: functional, cell-based; conditions: Canis lupus familiaris
How it was run: (§1)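 MDCK cells transfected with human CAIX (CAIX+) or scrambled control vector (CAIX−), in DMEM/10% FBS, seeded and attached overnight. Medium replaced with pre-equilibrated hypoxic DMEM (0.2% O2, 5% CO2) for 24 h. Compounds in DMSO (0.5%) added for 2 h, then washed off. Cells regrown 72 h in normoxia. Viability read by alamarBlue conversion for 2 h under normoxia.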

MDCK [6] = assay: Cytotoxicity against carbonic anhydrase 9 knockdown MDCK cells assessed as reduction in cell viability preincubated for 2 hrs followed by 72 hrs incubation under normoxic condition by Alamar blue assay; type: cell-based; conditions: Canis lupus familiaris
MDCK [7] = assay: Cytotoxicity against carbonic anhydrase 9 knockdown MDCK cells assessed as reduction in cell viability after 2 hrs under hypoxic condition by Alamar blue assay; type: cell-based; conditions: Canis lupus familiaris; how it was run: as §1
MDCK [8] = assay: Cytotoxicity against MDCK cells expressing carbonic anhydrase 9 assessed as reduction in cell viability preincubated for 2 hrs followed by 72 hrs incubation under normoxic condition by Alamar blue assay; type: functional, cell-based; conditions: Canis lupus familiaris
How it was run: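 CAIX-overexpressing or scrambled-vector MDCK cells in DMEM/10% FBS, attached overnight, held 24 h at 21% O2/5% CO2. Drug added (0.5% DMSO vehicle) for 2 h, washed off, then 72 h further normoxic growth. Viability measured by 2 h alamarBlue conversion under normoxia.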

Carbonic anhydrase 1 = Carbonic anhydrase 1 (Homo sapiens, UniProt P00915); assay: Binding affinity to recombinant human carbonic anhydrase 1 after 15 mins by stopped-flow CO2 hydration assay
Chain of Carbonic anhydrase 1 (P00915 whole entry): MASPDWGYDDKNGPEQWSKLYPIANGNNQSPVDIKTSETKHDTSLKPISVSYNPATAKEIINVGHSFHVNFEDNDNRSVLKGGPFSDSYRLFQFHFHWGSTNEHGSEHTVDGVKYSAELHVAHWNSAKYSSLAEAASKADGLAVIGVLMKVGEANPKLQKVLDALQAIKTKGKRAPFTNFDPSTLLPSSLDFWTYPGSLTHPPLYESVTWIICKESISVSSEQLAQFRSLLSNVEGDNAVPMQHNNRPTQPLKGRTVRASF

Carbonic anhydrase 2 = Carbonic anhydrase 2 (Homo sapiens, UniProt P00918); assay: Binding affinity to recombinant human carbonic anhydrase 2 after 15 mins by stopped-flow CO2 hydration assay
Carbonic anhydrase 12 = Carbonic anhydrase 12 (Homo sapiens, UniProt O43570); assay: Binding affinity to recombinant human carbonic anhydrase 12 after 15 mins by stopped-flow CO2 hydration assay
Chain of Carbonic anhydrase 12 (O43570 whole entry): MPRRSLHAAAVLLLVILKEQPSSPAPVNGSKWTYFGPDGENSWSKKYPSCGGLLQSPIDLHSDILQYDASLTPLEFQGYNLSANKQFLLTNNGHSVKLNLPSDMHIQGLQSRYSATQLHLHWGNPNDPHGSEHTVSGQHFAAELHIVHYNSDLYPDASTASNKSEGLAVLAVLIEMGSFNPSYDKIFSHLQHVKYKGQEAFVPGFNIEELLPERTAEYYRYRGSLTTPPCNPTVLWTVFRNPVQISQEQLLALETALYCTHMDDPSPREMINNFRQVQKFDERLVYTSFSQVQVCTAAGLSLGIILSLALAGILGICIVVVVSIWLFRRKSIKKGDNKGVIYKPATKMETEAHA

MDCK [9] = assay: Cytotoxicity against MDCK cells expressing carbonic anhydrase 9 assessed as reduction in cell viability at 50 nM after 72 hrs under anoxic condition by Alamar blue assay; type: functional, cell-based; conditions: Canis lupus familiaris
How it was run: (§2)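 ATR inhibitor without irradiation: MDCK CAIX+ or scrambled-control CAIX− cells were preconditioned 24 h at ≤0.02% O2 (anoxia) or 21% O2. Compound was added in 0.5% DMSO for 72 h, then washed off. Cells regrew 72 h under normoxia, followed by 2 h alamarBlue conversion. Viability is relative to control.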

MDCK [10] = assay: Cytotoxicity against carbonic anhydrase 9 knockdown MDCK cells assessed as reduction in cell viability at 50 nM pretreated for 72 hrs followed by 72 hrs incubation under normoxic condition by Alamar blue assay; type: cell-based, Canis lupus familiaris; conditions: dog, 0.05 µM; how it was run: as §2
MDCK [11] = assay: Cytotoxicity against carbonic anhydrase 9 knockdown MDCK cells assessed as reduction in cell viability at 50 nM pretreated for 1 hr followed by 4 Gy irradiation under anoxic condition by Alamar blue assay; type: cell-based, Canis lupus familiaris; conditions: dog, 0.05 µM
How it was run: (§3)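 ATR inhibitor plus radiation: MDCK CAIX+/CAIX− cells were preconditioned 24 h under normoxia (21% O2) or anoxia (≤0.02% O2). Compound in 0.5% DMSO was added 1 h before X-irradiation, 2 Gy normoxic or 4 Gy anoxic. Total compound exposure was 72 h, then washout and 72 h normoxic regrowth. Readout was 2 h alamarBlue conversion, as relative viability.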

MDCK [12] = assay: Cytotoxicity against MDCK cells expressing carbonic anhydrase 9 assessed as reduction in cell viability at 50 nM pretreated for 72 hrs followed by 72 hrs incubation under normoxic condition by Alamar blue assay; type: functional, cell-based; conditions: Canis lupus familiaris; how it was run: as §2
MDCK [13] = assay: Cytotoxicity against MDCK cells expressing carbonic anhydrase 9 assessed as reduction in cell viability at 50 nM pretreated for 1 hr followed by 4 Gy irradiation under anoxic condition by Alamar blue assay; type: functional, cell-based; conditions: Canis lupus familiaris; how it was run: as §3
MDCK [14] = assay: Cytotoxicity against MDCK cells expressing carbonic anhydrase 9 assessed as reduction in cell viability at 50 nM pretreated for 1 hr followed by 2 Gy irradiation under normoxic condition by Alamar blue assay; type: functional, cell-based; conditions: Canis lupus familiaris; how it was run: as §3
MDCK [15] = assay: Cytotoxicity against carbonic anhydrase 9 knockdown MDCK cells assessed as reduction in cell viability at 50 nM after 72 hrs under anoxic condition by Alamar blue assay; type: cell-based, Canis lupus familiaris; conditions: dog, 0.05 µM; how it was run: as §2
HCT-116 = assay: Effect on mitochondrial respiration in human HCT116 cells expressing carbonic anhydrase 9 assessed as reduction in oxygen consumption rate at 0.5 mM […]; type: functional, cell-based
MDCK [16] = assay: Cytotoxicity against carbonic anhydrase 9 knockdown MDCK cells assessed as reduction in cell viability at 500 nM after 72 hrs under anoxic condition by Alamar blue assay; type: cell-based, Canis lupus familiaris; conditions: dog, 0.5 µM
How it was run: (§4)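 MDCK CAIX+ or CAIX− cells, 24 h anoxic preincubation (≤0.02% O2, 5% CO2) in pre-equilibrated DMEM. ATR inhibitors (0.5% DMSO) applied for 72 h without irradiation, then washed off, and 72 h normoxic regrowth. Readout by 2 h alamarBlue conversion under normoxia.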

MDCK [17] = assay: Cytotoxicity against MDCK cells expressing carbonic anhydrase 9 assessed as reduction in cell viability at 500 nM pretreated for 1 hr followed by 4 Gy irradiation under anoxic condition by Alamar blue assay; type: functional, cell-based; conditions: Canis lupus familiaris
How it was run: (§5)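 MDCK cells with or without CAIX, pre-exposed 24 h to anoxia (≤0.02% O2, 5% CO2, balance N2) in pre-equilibrated DMEM. ATR inhibitors in 0.5% DMSO added 1 h before 4 Gy X-irradiation. Exposure 72 h total, medium replaced, then 72 h normoxic regrowth. Viability by 2 h alamarBlue in normoxia.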

MDCK [18] = assay: Cytotoxicity against carbonic anhydrase 9 knockdown MDCK cells assessed as reduction in cell viability at 500 nM pretreated for 1 hr followed by 4 Gy irradiation under anoxic condition by Alamar blue assay; type: cell-based, Canis lupus familiaris; conditions: dog, 0.5 µM; how it was run: as §5
MDCK [19] = assay: Cytotoxicity against MDCK cells expressing carbonic anhydrase 9 assessed as reduction in cell viability at 500 nM pretreated for 1 hr followed by 2 Gy irradiation under normoxic condition by Alamar blue assay; type: functional, cell-based; conditions: Canis lupus familiaris
How it was run: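 MDCK CAIX+ cells (human CAIX transfected) under normoxia (21% O2, 5% CO2). ATR inhibitors in 0.5% DMSO added 1 h before X-irradiation with 2 Gy. Exposure 72 h total, medium replaced, then 72 h further growth. Viability by 2 h alamarBlue conversion in normoxia.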

MDCK [20] = assay: Cytotoxicity against MDCK cells expressing carbonic anhydrase 9 assessed as reduction in cell viability at 500 nM pretreated for 72 hrs followed by 72 hrs incubation under normoxic condition by Alamar blue assay; type: functional, cell-based; conditions: Canis lupus familiaris
How it was run: (§6)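 MDCK cells transfected with human CAIX or scrambled vector, normoxia (21% O2, 5% CO2). ATR inhibitors in 0.5% DMSO for 72 h, medium replaced, cells grown a further 72 h. Viability from 2 h alamarBlue conversion in normoxia.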

MDCK [21] = assay: Cytotoxicity against MDCK cells expressing carbonic anhydrase 9 assessed as reduction in cell viability at 500 nM after 72 hrs under anoxic condition by Alamar blue assay; type: functional, cell-based; conditions: Canis lupus familiaris; how it was run: as §4
MDCK [22] = assay: Cytotoxicity against carbonic anhydrase 9 knockdown MDCK cells assessed as reduction in cell viability at 500 nM pretreated for 72 hrs followed by 72 hrs incubation under normoxic condition by Alamar blue assay; type: cell-based, Canis lupus familiaris; conditions: dog, 0.5 µM; how it was run: as §6

Compound	Ki (Carbonic anhydrase 9) [nM]	IC50 (MDCK [5]) [µM]	IC50 (MDCK [6]) [µM]	IC50 (MDCK [7]) [µM]	IC50 (MDCK [8]) [µM]	Ki (Carbonic anhydrase 1) [µM]	Ki (Carbonic anhydrase 2) [nM]	Ki (Carbonic anhydrase 12) [µM]	also measured
Cn1nnc2c(C(=O)NCc3ccc(S(N)(=O)=O)cc3)ncn2c1=O	271								IC50 (MDCK [1]): > 1 mM; IC50 (MDCK [2]): > 1 mM; IC50 (MDCK [3]): > 1 mM; IC50 (MDCK [4]): > 1 mM
NS(=O)(=O)c1ccc(CCNc2n[n+]([O-])c3ccccc3[n+]2[O-])cc1	383	> 300	> 300	300	> 300				
O=C(O)CCCc1ccc(N(CCCl)CCCl)cc1 [CHLORAMBUCIL]	> 50000	> 100	93	100	> 100	> 50	> 50000	> 50	
NS(=O)(=O)c1ccc(CNC(=O)CCCc2ccc(N(CCCl)CCCl)cc2)cc1	8970	92	18	14	98	5.95	747	7.34	
NS(=O)(=O)c1ccc(CCNc2n[n+]([O-])c3cc4c(cc3[n+]2[O-])CCC4)cc1	307	> 300	> 300	> 300	> 300				
Cn1nnc2c(C(=O)NCCc3ccc(S(N)(=O)=O)cc3)ncn2c1=O	37.1								IC50 (MDCK [1]): > 1 mM; IC50 (MDCK [2]): > 1 mM; IC50 (MDCK [3]): > 1 mM; IC50 (MDCK [4]): > 1 mM
NS(=O)(=O)c1ccc(CCNC(=O)CCCc2ccc(N(CCCl)CCCl)cc2)cc1	4610	100	18	18	100	8.4	450	10.2	
NS(=O)(=O)c1ccc(NC(=O)OCCCCc2ccc(N(CCCl)CCCl)cc2)cc1	2740	62	8	8	56	5.58	553	9.38	
NS(=O)(=O)c1ccc(CCNC(=O)OCCCCc2ccc(N(CCCl)CCCl)cc2)cc1	3850	100	89	81	99	5.67	504	13.6	
NS(=O)(=O)c1ccc(CNC(=O)OCCCCc2ccc(N(CCCl)CCCl)cc2)cc1	4130	100	86	52	98	6.14	265	9.57	
CNCc1ccc(-c2cc(-c3nc(-c4ccc(S(=O)(=O)C(C)C)cc4)cnc3NS(N)(=O)=O)on2)cc1	> 50000					> 50	> 50000	> 50	Activity (MDCK [9]): Active; Activity (MDCK [10]): Toxic; Activity (MDCK [11]): Non-Toxic; Activity (MDCK [12]): Active; Activity (MDCK [13]): inactive; Activity (MDCK [14]): inactive; Activity (MDCK [15]): Toxic
Nc1n[n+]([O-])c2ccccc2[n+]1[O-] [TIRAPAZAMINE]	> 50000	95	> 300	< 50	> 300	> 50	> 50000	> 50	
Cn1nnc2c(C(=O)Nc3nnc(S(N)(=O)=O)s3)ncn2c1=O	176								IC50 (MDCK [1]): > 1 mM; IC50 (MDCK [2]): > 1 mM; IC50 (MDCK [3]): > 1 mM; IC50 (MDCK [4]): > 1 mM
NS(=O)(=O)c1ccc(NC(=O)CCCc2ccc(N(CCCl)CCCl)cc2)cc1	172	95	100	100	87	0.073	9	0.689	
N=C(N)NC(=N)NCCc1ccccc1									Activity (HCT-116): Active
CS(=O)(=O)c1ccc(-c2cnc(N)c(C(=O)Nc3ccccc3)n2)cc1	> 50000					> 50	> 50000	> 50	Activity (MDCK [16]): Toxic; Activity (MDCK [17]): Active; Activity (MDCK [18]): Non-Toxic; Activity (MDCK [19]): Active; Activity (MDCK [20]): Active; Activity (MDCK [21]): Active; Activity (MDCK [22]): Toxic
